Reference: article PMC10783423 (Medicine, 2024)
Ends that are not written are not given here.

Target: Human thrombin (Homo sapiens, UniProt P00734)
Test: Thrombin inhibitory assay with chromogenic substrate S-2238
Type: biochemical
Procedure, shortened: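 Human thrombin (2 U/mL working solution) premixed with test peptide at a range of concentrations. Chromogenic substrate S-2238 (1 mM solution) then added; blanks received buffer instead. All components were in 50 mM Tris-HCl, pH 7.5. Reaction ran 5 min at 37°C, with absorbance read at 375 nm. IC50 was taken as the peptide concentration giving 50% thrombin inhibition.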

AEGYA [P1]
IC50: 0.53 µM

EVVNQ [P2]
IC50: 4.35 µM

FASRW [P5]
IC50: 2.67 µM

FFQQSGG [FFQQSGG]
IC50: 2670 µM

FVEIQAL [FVEIQAL]
IC50: 530 µM

SLVTKVS [SLVTKVS]
IC50: 4350 µM
